Results reported in article PMC4899155 (Molecular pharmaceutics, 2016).

Columns and labels:
[1] = test system: Balb/c mice; assay: Rotarod assay; type: in vivo, mouse; conditions: 10 minutes after injection, 15 rpm
[2] = test system: Ova S/C Balb/c mice; assay: Airway eosinophilia; type: in vivo, mouse
[3] = test system: Ova S/C Balb/c mice; assay: Mucin volume density; type: in vivo, mouse
Method in brief: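 Ova-sensitized/challenged Balb/c mice were dosed as single 20 mg/kg i.p. 40 min before analysis, twice-daily 20 mg/kg i.p. for 5 days, osmotic pump 20 mg/kg/day for 7 days, or dexamethasone 4 mg/kg daily for 8 days. Formalin-perfused lungs were cut into 5 μm paraffin sections and stained with periodic acid fluorescent Schiff. Mucin area in axial-bronchus epithelium per basement-membrane length was normalized to control and Ova groups (5-7 mice/group).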

[4] = Blood concentration under repeated dosing / osmotic minipump in Ova S/C mice; type: in vivo, Balb/c mice
Method in brief: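 Ova-sensitized/challenged Balb/c mice received test compound by surgically implanted osmotic minipump at 20 mg/kg/day for 7 days, or by two i.p. injections daily over the 5-day challenge period. Blood concentration was taken on the day of airway hyper-responsiveness measurement (day 28).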

[5] = test system: α6β3γ2 GABAAR; conditions: at concentrations higher that 1 μM ref 27; cited from earlier work
[6] = Metabolic stability in mouse liver microsomes; type: in vitro ADME
[7] = Metabolic stability in mouse S9 fraction; type: in vitro ADME; conditions: 1 hour incubation
[8] = target: α4β3γ2 GABAAR (Homo sapiens, UniProt P18507+P48169); conditions: α4β3γ2 ref 27; cited from earlier work
Sequence of α4β3γ2 GABAAR (P48169 36-554): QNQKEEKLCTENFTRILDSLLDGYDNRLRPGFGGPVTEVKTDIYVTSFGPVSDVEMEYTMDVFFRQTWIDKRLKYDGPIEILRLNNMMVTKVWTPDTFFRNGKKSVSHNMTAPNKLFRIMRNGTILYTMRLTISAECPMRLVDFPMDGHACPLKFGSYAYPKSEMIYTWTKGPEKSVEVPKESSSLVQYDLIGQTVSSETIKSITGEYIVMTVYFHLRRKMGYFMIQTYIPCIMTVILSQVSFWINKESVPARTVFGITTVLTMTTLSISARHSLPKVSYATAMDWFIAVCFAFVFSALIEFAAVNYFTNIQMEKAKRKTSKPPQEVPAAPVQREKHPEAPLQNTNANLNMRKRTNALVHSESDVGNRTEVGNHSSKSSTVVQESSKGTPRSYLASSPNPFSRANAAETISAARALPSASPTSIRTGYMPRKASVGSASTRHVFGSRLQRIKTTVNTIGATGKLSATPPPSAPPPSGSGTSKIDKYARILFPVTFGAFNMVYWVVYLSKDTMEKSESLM
Sequence of α4β3γ2 GABAAR (P28472 26-473 partner): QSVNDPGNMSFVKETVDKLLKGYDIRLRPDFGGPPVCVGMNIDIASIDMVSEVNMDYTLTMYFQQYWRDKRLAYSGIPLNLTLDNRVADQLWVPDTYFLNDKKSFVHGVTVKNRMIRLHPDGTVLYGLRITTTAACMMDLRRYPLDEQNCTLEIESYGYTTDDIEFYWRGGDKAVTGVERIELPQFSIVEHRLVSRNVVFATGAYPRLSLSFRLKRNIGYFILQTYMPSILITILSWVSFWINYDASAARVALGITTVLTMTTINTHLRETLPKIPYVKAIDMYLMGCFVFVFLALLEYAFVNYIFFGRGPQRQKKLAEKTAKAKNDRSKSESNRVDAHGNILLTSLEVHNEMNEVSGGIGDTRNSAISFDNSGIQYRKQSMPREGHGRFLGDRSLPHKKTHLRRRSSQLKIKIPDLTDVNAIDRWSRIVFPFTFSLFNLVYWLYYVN
Sequence of α4β3γ2 GABAAR (P18507 40-475): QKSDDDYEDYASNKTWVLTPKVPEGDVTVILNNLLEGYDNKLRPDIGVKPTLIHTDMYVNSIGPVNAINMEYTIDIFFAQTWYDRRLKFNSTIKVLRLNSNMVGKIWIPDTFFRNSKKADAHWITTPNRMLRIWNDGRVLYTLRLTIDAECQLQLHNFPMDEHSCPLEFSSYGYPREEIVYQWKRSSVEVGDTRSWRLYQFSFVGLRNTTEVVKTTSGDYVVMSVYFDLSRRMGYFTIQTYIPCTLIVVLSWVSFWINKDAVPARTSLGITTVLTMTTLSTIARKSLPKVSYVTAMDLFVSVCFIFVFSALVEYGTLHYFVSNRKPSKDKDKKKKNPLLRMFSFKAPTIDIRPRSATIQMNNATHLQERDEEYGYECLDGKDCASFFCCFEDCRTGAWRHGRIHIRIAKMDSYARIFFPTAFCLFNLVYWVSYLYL

[9] = Metabolic stability in human S9 fraction; type: in vitro ADME; conditions: 1 hour incubation
[10] = test system: Jurkat cells; assay: IL-2 ELISA assay in PMA/PHA stimulated Jurkat cells; type: cell-based, human; conditions: for IL-2 secretion: PMA/PHA stimulated Jurkat cells
Method in brief: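 Jurkat cells were kept in RPMI 1640 with L-glutamine and 10% FBS at 37°C, 5% CO2, about 10^6 cells/ml. […] After 15 min, a PHA (25 μg/mL)/PMA (1.25 μg/ml) mixture in PBS:DMSO (80:1) was added and cells were incubated 24 h at 37°C. Supernatant IL-2 was measured by human IL-2 ELISA.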

[11] = test system: Jurkat cells; assay: Automated patch-clamp electrophysiology for Jurkat cells; type: cell-based, human; conditions: in the presence of an EC3 concentration of GABA (0.3 μM)
[12] = Stability in mouse plasma; type: in vitro ADME
[13] = test system: guinea pig tracheal rings; assay: Guinea pig airway smooth muscle organ bath; type: cell-based; conditions: 100 μM, rings contracted with 1 μM substance P, compared to vehicle
[14] = Metabolic stability in human liver microsomes; type: in vitro ADME
[15] = test system: Ova S/C Balb/c mice; assay: Airway hyper-responsiveness to methacholine; type: in vivo, mouse
Method in brief: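 Male Balb/c mice were sensitized i.p. with 2 mg/kg/d ovalbumin in 2 mg alum on days 0, 7 and 14, then challenged intranasally with 1 mg/kg/d ovalbumin on days 23–27. Dosing was by i.p. injection 40 min before testing, or twice daily during challenge. The dexamethasone control was 4 mg/kg i.p. daily for 8 days. sRaw was measured versus aerosolized methacholine (mg/ml) in conscious mice (4-7/group, mean ± SEM).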

[16] = test system: Jurkat cells; assay: Intracellular calcium assay; type: cell-based, human
[17] = Single dose pharmacokinetic study in mice; type: in vivo; conditions: 5 mg/kg i.p.
Method in brief: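 Mice received a single 5 mg/kg i.p. dose of test compound in 10% DMSO, 40% propylene glycol and 50% PBS. Compound levels were followed over time in brain, lung and blood, with N = 3.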

CN1C(=O)CN=C(c2ccccc2)c2cc(Cl)ccc21 [diazepam, reference compound]
motor impairment on rotarod ([1]; 5 mg/kg i.p.): induced significant motor impairment

CCOC(=O)c1ncn2c1[C@@H]1CCCN1C(=O)c1cc(OC)ccc1-2 [XHE-III-74EE]
airway eosinophilia ([2]; 20 mg/kg twice i.p. injection daily for 5 days): not effective in reducing airway eosinophilia
airway eosinophilia ([2]; 20 mg/kg via osmotic pump): no change in airway eosinophilia
airway eosinophilia ([2]; acute, single i.p. injection 20 mg/kg for 40 minutes): not effective in reducing airway eosinophilia
airway mucous metaplasia / mucin volume density ([3]; 20 mg/kg i.p. injections daily for 5 days): did not significantly change airway mucous metaplasia
airway mucous metaplasia / mucin volume density ([3]; 20 mg/kg/day via osmotic pump): no change in airway mucous metaplasia
mucin production ([3]; acute, single i.p. injection for 40 minutes): did not change mucin production
blood concentration, continuous release by implanted minipumps ([4]; implanted minipumps (Discussion)): 27.2 ng/mL
constant blood concentration at the day of AHR measurement ([4]; implanted minipumps, 20 mg/kg/day for 7 days): 27.2 ± 2.7 ng/g
cmax ([4]; twice daily i.p. injection): 216 ng/mL
motor impairment on rotarod ([1]; 5 mg/kg i.p.): did not impair motorsensory coordination
motor impairment on rotarod ([1]; 40 mg/kg i.p.): did cause motor-impairing effects
reported activity at α6β3γ2 GABAAR [5]: some activity
Mouse liver microsomes % remaining after 1 hour ([6]; 1 hour incubation): 86.3 ± 0.3%
predicted half-life ([6]; mouse liver microsomes and S9 fraction): several hours
Mouse S9 fraction % remaining after 1 hour [7]: 98.4 ± 0.4%
reported GABAAR subtype selectivity [8]: subtype-selective
human S9 fraction % remaining after 1 hour [9]: 95.6 ± 0.3%
IL-2 production ([10]; under similar conditions, without supplemental GABA): did not reduce IL-2 production
GABA-induced current potentiation [11]: 734%
Mouse plasma (stability; row prints no unit or time) ([12]; Table 1 of in vitro metabolic stability): 92.6 ± 0.2
stability in blood plasma ([12]; at least one hour): stable in blood plasma
relaxation of airway smooth muscle contractile force [13]: induced active relaxation
human liver microsomes % remaining after 1 hour ([14]; 1 hour incubation): 99.2 ± 0.15%
predicted half-life ([14]; human liver microsomes and S9 fraction): several hours
methacholine-induced AHR (sRaw), words ([15]; 20 mg/kg i.p. twice daily for 5 days): reduced methacholine-induced AHR
methacholine-induced AHR (sRaw), words ([15]; osmotic pump, 20 mg/kg daily for 7 days): effective in reducing AHR at low concentrations of methacholine
methacholine-induced AHR (sRaw), words ([15]; single i.p. 10 mg/kg, 40 minutes prior to analysis): did not alter AHR
methacholine-induced AHR (sRaw), words ([15]; single i.p. 20 mg/kg, 40 minutes prior to analysis): did not alter AHR
extent of inhibition of PMA/PHA-induced increases in [Ca2+]i ([16]; Jurkat cells, Fluo-4): partial inhibition
IC50 ([16]; read-out: IC50, PMA/PHA-induced increase in [Ca2+]i, Jurkat cells, Fluo-4): 24.3 ± 9.8 nM
AUC in brain as % of the AUC in blood [17]: 79%
AUC in lung as % of the blood AUC [17]: 60%
Cmax in blood versus lung [17]: roughly two times higher in blood than in lung
Tmax in blood [17]: 10 min
Tmax in lung [17]: 3 min
half-life in brain [17]: 36.7 min
half-life in lung [17]: 17.6 min

C[C@@H]1C[C@H]2[C@@H]3CCC4=CC(=O)C=C[C@]4(C)[C@@]3(F)[C@@H](O)C[C@]2(C)[C@@]1(O)C(=O)CO [dexamethasone, reference compound]
airway eosinophilia ([2]; 4 mg/kg i.p. daily for 8 days): significantly decreased airway eosinophilia
airway mucous metaplasia / mucin volume density ([3]; single i.p. injection daily for 8 days, 4 mg/kg, p<0.01): significantly decreased mucous metaplasia

NCCCC(=O)O [GABA, reference compound]
IL-2 secretion ([10]; 1 nM): ineffective
IL-2 secretion ([10]; 100 nM): significantly reduced secretion of IL-2
increase in [Ca2+]i ([16]; 150 mM): fully suppressed
concentration able to reduce the [Ca2+]i levels ([16]; Jurkat cells): ≥ 30 mM
